High-throughput results deposited in PubChem BioAssay by several laboratories.
Most compounds without a hit are left out; they make up all but 5.7% or so of the library.
Beta apoptosis = inhibitors of cytokine-induced beta cell apoptosis, primary screen, luminescence | INS-1E cytokine-induced death, ATP luminescence, 48 h; percent of positive-control rescue, neutral wells zero | protection from apoptosis, % (test concentration not listed) | 300,000 compounds, 0.8% hits;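 active = Every replicate reaches about 75%, or at least half do and their mean reaches it too, limit read from the data; inconclusive = At least half of replicates reach the limit but their mean does not; inactive = Under half of replicates reach the limit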;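 also: higher means more ATP so stronger rescue from cytokine killing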
SKKanGAS inh = S. pyogenes SKKanGAS growth inhibitors in kanamycin, primary screen, streptokinase expression inhibitor project, SKKanGAS strain, BacTiter-Glo luminescence; 300,000 compounds, 1.3% hits; AID 1662, 2009; inhibition, % at 7.5 µM; 6 h;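 active = mean replicate score, as percent of positive control median, at least 50; inconclusive = mean below 50 but one replicate at or above 50; inactive = mean and every replicate below 50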;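 also: strain carries kanamycin resistance gene driven by streptokinase promoter and grows in 40 µg/ml kanamycin; loss of luminescence reflects streptokinase promoter inhibition or plain growth inhibition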
CSC inhib = cancer stem cell viability inhibitors, primary screen, luminescence; cancer stem cell-like cells viability; inhibition, % at 7.5 µM; 300,000 compounds, 1.1% hits; in the data active = inhibition above about 75%; inconclusive = no clear call, values can overlap the other calls; tested in HMLE shEcad cells
Mdm2-MdmX inh = inhibitors of human Mdm2-MdmX association, primary screen, cell-based, luminescence, split luciferase, SaOS-2, uHTS; Protein Mdm4 (Homo sapiens) + E3 ubiquitin-protein ligase Mdm2 (Homo sapiens), …; inhibition, % at 8 µM; 330,000 compounds, 3% hits; SaOS-2 split-luciferase Mdm2/MdmX complementation;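 active = inhibition of at least 50% at 8 µM in the primary screen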
Target sequence (O15151 whole entry, looked up): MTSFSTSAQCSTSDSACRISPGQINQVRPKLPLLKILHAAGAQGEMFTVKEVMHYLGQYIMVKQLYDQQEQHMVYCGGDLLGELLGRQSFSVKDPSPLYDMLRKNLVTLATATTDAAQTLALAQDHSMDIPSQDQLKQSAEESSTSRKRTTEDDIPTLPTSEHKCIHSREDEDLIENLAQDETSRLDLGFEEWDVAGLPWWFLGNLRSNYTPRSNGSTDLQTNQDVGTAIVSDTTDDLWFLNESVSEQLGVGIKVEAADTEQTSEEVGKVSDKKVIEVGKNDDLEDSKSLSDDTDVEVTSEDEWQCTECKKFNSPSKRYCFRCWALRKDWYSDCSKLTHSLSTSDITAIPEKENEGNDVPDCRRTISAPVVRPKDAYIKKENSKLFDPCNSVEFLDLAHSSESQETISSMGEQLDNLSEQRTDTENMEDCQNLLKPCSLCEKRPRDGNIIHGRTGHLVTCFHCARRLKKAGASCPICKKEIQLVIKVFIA
Target sequence (Q00987 whole entry, looked up): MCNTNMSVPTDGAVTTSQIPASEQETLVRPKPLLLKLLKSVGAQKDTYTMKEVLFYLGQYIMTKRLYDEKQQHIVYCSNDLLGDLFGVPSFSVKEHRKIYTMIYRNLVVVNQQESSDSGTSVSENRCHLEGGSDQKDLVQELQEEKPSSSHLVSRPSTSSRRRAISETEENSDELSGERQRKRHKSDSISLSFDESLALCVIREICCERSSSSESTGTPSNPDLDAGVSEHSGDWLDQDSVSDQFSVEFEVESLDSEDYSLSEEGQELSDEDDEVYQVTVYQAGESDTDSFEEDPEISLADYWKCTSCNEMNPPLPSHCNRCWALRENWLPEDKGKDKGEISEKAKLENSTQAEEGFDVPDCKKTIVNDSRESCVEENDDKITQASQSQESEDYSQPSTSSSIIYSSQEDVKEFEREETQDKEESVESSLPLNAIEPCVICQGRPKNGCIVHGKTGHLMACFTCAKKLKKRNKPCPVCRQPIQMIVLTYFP
Calb FLC = C. albicans growth inhibition with fluconazole, primary screen, CaCi-2 strain, Alamar Blue fluorescence; C. albicans CaCi-2 (fluconazole-resistant clinical isolate) + fluconazole, 48 h; growth inhibition, % (concentration not given with the values); 300,000 compounds, 0.57% hits; AID 1979, 2009;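 active = growth inhibition above about 58% in most replicates, limit read from the data, passing the limit was not always enough; inconclusive = exactly half the replicates above a set limit; inactive = most replicates below a set limit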;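 also: all wells also contain fluconazole at 8 µg/ml as a sub-toxic cotreatment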
T cruzi repl = inhibitors of intracellular T. cruzi growth, primary screen, luminescence, NIH3T3 host cells. T. cruzi beta-gal in NIH3T3, 90 h. inhibition, % (test concentration not listed). 300,000 compounds, 1.4% hits. AID 1885, 2009;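 active = mean inhibition across valid replicates above about 55%, limit read from the data; inconclusive = mean below that limit but half or more replicates reach it; inactive = mean below it, under half of replicates reach it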;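 also: signal also drops with host cell toxicity which is not excluded here; higher percent means less beta-gal luminescence so fewer parasites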
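Material: NIH/3T3 host cells with β-galactosidase reporter T. cruzi; Input: 5,000 host fibroblasts per well; Medium: DMEM, 2% fetal bovine serum; Compound: 50 nL DMSO compound solution per well; Schedule: 3 h host attachment, then at least 90 h co-culture; Detection: luminescent β-galactosidase signal after 60 min lysis.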
Mdm2 MdmX conf = Mdm2-MdmX complex disruptors, retested hits, confirmation, luminescence, single concentration | shares compounds with Mdm2-MdmX inh | Mdm2-MdmX binding, luminescent assay | inhibition, % at 8 µM | 10,000 compounds, 55% hits; in the data active = inhibition above about 40%
FLuc counter = full-length luciferase signal inhibition, confirmation, counter-screen for Mdm2/MdmX interaction inhibitor project, cell-based, single concentration, SaOS-2; shares compounds with Mdm2-MdmX inh; SaOS-2 full-length luciferase counterscreen, luminescence; inhibition, % at 8 µM; 6,200 compounds, 77% hits;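 active = mean inhibition at 8 µM reaching about 37%, which flags the compound as non-specific, limit read from the data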;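 also: p53-null SaOS-2 cells with luciferase driven by a doxycycline-inducible promoter; compound on cells about two nights before reading with doxycycline added after day one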
Each line names hits and unclear results; the compound was inactive in the other large screens (follow-up assays come after a bar, where shown).

O=C(COC(=O)c1n[nH]c2ccccc12)NC1CCCCC1	none (no result: SKKanGAS inh, Calb FLC, T cruzi repl)
Cc1cc(C)c2c(N)c(C(=O)Nc3ncc(C)s3)sc2n1	Mdm2-MdmX inh 79 (no result: SKKanGAS inh, CSC inhib, Calb FLC, T cruzi repl) | Mdm2 MdmX conf 81 | FLuc counter 55
NC(=O)c1nn(-c2ccccc2)nc1NC(=O)Cn1nnc(-c2ccccc2)n1	Mdm2-MdmX inh 60.9 | Mdm2 MdmX conf inactive
COc1cc(-c2nnc3n2N=C(c2ccccc2)CS3)cc(OC)c1OC	Mdm2-MdmX inh 74 | Mdm2 MdmX conf 69 | FLuc counter 57
Cc1cc(C)cc(NC(=O)C(=O)NCC2CCCN2S(=O)(=O)c2cccs2)c1 (stereo not given)	none
O=C(N/N=C/c1ccc(Br)s1)c1ccncc1	none (no result: CSC inhib)
CSCC[C@H](NC(=O)N1CCn2c1nc1ccccc12)C(=O)NCc1ccc(C)cc1	none
COc1cc(NC(=O)NCC2CCN(Cc3ccccc3C)CC2)cc(OC)c1OC	none
CC(C)COc1ccc(CNC(=S)N/N=C/c2ccc([N+](=O)[O-])cc2)cc1	none
Cc1cc(C)nc(/N=C(\N)Nc2cccc(OCc3ccccc3)c2)n1	Mdm2-MdmX inh 73 | Mdm2 MdmX conf 50 | FLuc counter 66
O=C(NCc1ccccc1)c1c(Cl)nc(Cl)c(Cl)c1Cl	Mdm2-MdmX inh 100 | Mdm2 MdmX conf 94 | FLuc counter 53
CC(C)c1ccc(NC(=O)[C@@H]2CCC(=O)N2C2OC(=O)c3ccccc32)cc1 (stereo not given in full)	none
C[C@@H]1[C@H]2[C@@H](O[C@@H]3O[C@H](CO)[C@@H](O)[C@H](O)[C@H]3O)OC=C(C(=O)O)[C@H]2C[C@@H]1O	none
O=S(=O)(c1ccc(Cl)cc1)N1CCC(N2CCOCC2)CC1	none
CC1(C)CC(NC(=O)C2CCN(S(=O)(=O)c3cccc(C(F)(F)F)c3)CC2)CC(C)(C)N1	none (no result: SKKanGAS inh, CSC inhib, Calb FLC, T cruzi repl)
CCc1nnc(NC(=O)CCC(=O)NCCc2ccccc2)s1	none
CCCC(=O)NC(c1ccccc1)c1ccc2cccnc2c1O (stereo not given)	Beta apoptosis 99, CSC inhib 108, Mdm2-MdmX inh 79, Calb FLC 86, T cruzi repl 58 | Mdm2 MdmX conf 89 | FLuc counter 49
CCCCn1c(=N)n(CCOc2ccc(C)cc2)c2ccccc21	Mdm2-MdmX inh 63 | Mdm2 MdmX conf inactive | FLuc counter 63
CCOC(=O)[C@H]1[C@H]2COc3ccc(Cl)cc3[C@@H]2N2C(=O)c3ccccc3NC(=O)[C@@]12C	none (no result: SKKanGAS inh, Calb FLC, T cruzi repl)
COc1ccc(C2c3ccc4ccccc4c3Oc3ncn(CCN4CCOCC4)c(=N)c32)cc1OC (stereo not given)	Mdm2-MdmX inh 69 (no result: Beta apoptosis, CSC inhib) | Mdm2 MdmX conf 47 | FLuc counter 67
COc1ccccc1CNC(=O)c1nn(-c2ccc(C)cc2)c(=O)c2c1c1ccccc1n2C	Mdm2-MdmX inh 79.1 | Mdm2 MdmX conf inactive
CCc1ccc2[nH]c3nc(SCc4nnc(-c5ccc(C)cc5)o4)nnc3c2c1	Mdm2-MdmX inh 70.1 | Mdm2 MdmX conf inactive
COC(=O)C1=C(C)NC(C)=C(C(=O)OCC(C)C)C1c1ccccc1[N+](=O)[O-] (stereo not given)	Mdm2-MdmX inh 72 (no result: Calb FLC) | Mdm2 MdmX conf 65 | FLuc counter inactive
O=[N+]([O-])c1ccccc1S(=O)(=O)N1CCSCC1	none (no result: SKKanGAS inh, Calb FLC, T cruzi repl)
CCn1c(O)c(/C=C2\C=NN=C2c2ccc(C)cc2)sc1=S	Mdm2-MdmX inh 82 | Mdm2 MdmX conf 63 | FLuc counter 97
CCCC(=O)OCCNc1cc(Sc2nc3ccccc3[nH]2)c2nonc2c1[N+](=O)[O-]	Mdm2-MdmX inh 96 | Mdm2 MdmX conf 99 | FLuc counter 53
CCOC(=O)c1c(NC(C)=O)sc2c1CCN(Cc1ccccc1)C2	none
O=C(CSc1nnc2c3ccccc3c3ccccc3c2n1)Nc1ccccc1F	Mdm2-MdmX inh 75.7 | Mdm2 MdmX conf inactive
COc1cc(/C=N/NC(=O)c2sc3nc(C)cc(C)c3c2N)ccc1O	Mdm2-MdmX inh 73 | Mdm2 MdmX conf 52 | FLuc counter 64
Cc1ccc(C)c(CN2C(=O)c3ccccc3S(=O)c3ccc(C(=O)N4CCN(c5ccccn5)CC4)cc32)c1 (stereo not given)	Mdm2-MdmX inh 99.1 | Mdm2 MdmX conf 88.5 | FLuc counter 53.6
CCOc1cccc(/C=N/NC(=O)c2cc(C3CC3)[nH]n2)c1O	Beta apoptosis 96, CSC inhib 128, Mdm2-MdmX inh 59 | Mdm2 MdmX conf inactive
CC(C)N(Cc1ccccc1)C(=O)COC(=O)c1cnc(Cl)c(Cl)c1	Mdm2-MdmX inh 63 (no result: SKKanGAS inh, CSC inhib, Calb FLC, T cruzi repl) | Mdm2 MdmX conf inactive
O=C(NCCN1C(=O)S/C(=C\c2ccc(Cl)c([N+](=O)[O-])c2)C1=O)C1=COCCO1	Mdm2-MdmX inh 96 (no result: Calb FLC) | Mdm2 MdmX conf 58 | FLuc counter 57
Cc1ccc(CNC(=O)c2ccc(N3CCCC3=O)cc2)cc1	none
COc1ccc(OC)c(C(=O)c2ccc(C(=O)Nc3ccc(NC(C)=O)cc3)cc2)c1	Mdm2-MdmX inh 74 | Mdm2 MdmX conf inactive
O=[N+]([O-])c1ccc(-c2nc(Nc3ccc(O)cc3)c3ccccc3n2)cc1	Mdm2-MdmX inh 70 | Mdm2 MdmX conf inactive
CCOC(=O)c1sc(N)c(C(=O)OC)c1C	none
COc1ccc(N2CCN(CCNC(=O)Nc3ccc([N+](=O)[O-])cc3OC)CC2)cc1	none
COc1ccc(S(=O)(=O)NCC(c2ccc(F)cc2)N2CCOCC2)cc1Br (stereo not given)	none (no result: Beta apoptosis, SKKanGAS inh, CSC inhib, Calb FLC, T cruzi repl)
CC[C@]12c3[nH]c4cc(-c5ccco5)ccc4c3CCN1C(=O)[C@@H](CC(=O)NCC13CC4CC(CC(C4)C1)C3)C[C@@H]2C(=O)N1CCN(C(=O)C2CC2)CC1	Mdm2-MdmX inh 78 (no result: Beta apoptosis, SKKanGAS inh, CSC inhib, Calb FLC, T cruzi repl) | Mdm2 MdmX conf inactive
Nc1c(N=Nc2cccc(Cl)c2)c(=O)[nH]n1-c1ccccc1	Mdm2-MdmX inh 56.2 | Mdm2 MdmX conf inactive
COc1cc(OC)cc(C(=O)Nc2cccc(C(C)=O)c2)c1	none
